Compound activity deposited in PubChem BioAssay by The Scripps Research Institute Molecular Screening Center.
Shown are actives, neighbours in structure and some others; about 1.5% of the full set was active somewhere.
MsrA inhibitor = inhibitors of bovine MsrA; hit rate 0.75% among 360,000; purified bovine MsrA, absorbance read-out; inhibition, % at 15.5 µM; in the data active = inhibition above about 4.5%;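 note: 0% = vehicle wells with enzyme and 100% = reference inhibitor wells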
procasp3 activ = activators of human procaspase-3 | recombinant procaspase-3 D3A, Ac-DEVD-pNA absorbance 405 nm | AID 463141 | P42574 | activation, % at 8.5 µM | hit rate 0.11% among 330,000;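 active = activation above the mean of all tested compounds plus 3 SD, cut at about 21% in these data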;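 note: 0% = DMSO alone and 100% = DMSO wells spiked with extra 5 µM PC-3 D3A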
Target sequence (P42574 whole entry D9A/D28A/D175A): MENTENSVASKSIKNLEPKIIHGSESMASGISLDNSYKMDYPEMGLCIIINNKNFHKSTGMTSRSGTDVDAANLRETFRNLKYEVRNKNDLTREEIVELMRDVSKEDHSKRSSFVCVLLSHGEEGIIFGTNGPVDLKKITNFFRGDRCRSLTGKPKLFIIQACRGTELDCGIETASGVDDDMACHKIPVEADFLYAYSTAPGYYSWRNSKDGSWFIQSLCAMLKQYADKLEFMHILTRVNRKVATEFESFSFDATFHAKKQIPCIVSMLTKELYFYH
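Test system: Procaspase-3 D3A mutant; medium: Zinc-free HEPES/NaCl buffer with 0.01% Triton X-100 at pH 7.4; reagent: DEVD-pNA substrate; doses: one concentration, 8.5 µM nominal, 0.8% DMSO; times: 1 h preincubation plus 2 h reaction at 25 °C; signal: Epi-absorbance at 405 nm of released p-nitroaniline, 0 and 120 min; replicates: singlicate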
TbMetRS inhib = Trypanosoma brucei MetRS inhibition; purified T. brucei MetRS, ATP depletion, Kinase-Glo luminescence; inhibition, % at 11.9 µM; hit rate 0.4% among 360,000;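 active = inhibition above a per-plate cutoff of the control wells' mean inhibition plus 3 SD, cut at about 5.5% in these data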;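 note: 0% = DMSO wells median and 100% = median of wells with control inhibitor compound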
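Test system: purified T. brucei MetRS enzyme. Also added: ATP, methionine and E. coli bulk tRNA substrates. Compound: 11.9 µM single point. Schedule: 15 min enzyme-compound preincubation, 2 h reaction, 10 min detection, 25 °C. Signal: luciferase luminescence of residual ATP, Kinase-Glo. Evaluation: percent inhibition versus plate control medians. Controls: DMSO wells, low control.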
proCasp7 act = counter-screen: procaspase-7 (human) activation | activation, % at 8.5 µM | hit rate 0.093% among 330,000 | recombinant procaspase-7, Ac-DEVD-pNA absorbance 405 nm; D23A/D198A/D206A triple mutant, cannot self-cleave; scale: DMSO 0, 5 µM enzyme 100 | P55210;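 active = percent activation above the screen-wide mean plus 3 SD, cut at about 25% in these data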
Target sequence (P55210 whole entry D23A/D198A/D206A): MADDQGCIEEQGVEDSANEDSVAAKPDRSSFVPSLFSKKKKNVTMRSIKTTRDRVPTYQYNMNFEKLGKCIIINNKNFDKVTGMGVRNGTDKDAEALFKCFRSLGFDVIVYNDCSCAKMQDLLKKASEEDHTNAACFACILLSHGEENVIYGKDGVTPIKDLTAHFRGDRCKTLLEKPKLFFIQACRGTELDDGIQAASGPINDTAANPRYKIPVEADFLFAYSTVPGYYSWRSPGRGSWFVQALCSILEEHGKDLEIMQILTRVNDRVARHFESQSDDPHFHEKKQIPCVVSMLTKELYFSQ
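Material: Procaspase-7 triple mutant (PC-7 D3A) | Quantity: 2 µM procaspase-7 mutant as dispensed | Reagent: DEVD-pNA substrate | Times: 1 h preincubation, 2 h reaction | Technique: 405 nm absorbance of p-nitroaniline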
bovine MsrA act = bovine methionine sulfoxide reductase A activation; AID 602163; purified bovine MsrA, absorbance read-out; activation, % at 10.6 µM; hit rate 0.3% among 360,000; in the data active = activation above about 7.5%;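 note: 0% = vehicle and 100% = reference activator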
* = called active by the depositor; . = no result shown.

SMILES | MsrA inhibitor | procasp3 activ | TbMetRS inhib | proCasp7 act | bovine MsrA act
COC(=O)C1=C(C)N(Cc2ccccc2C(F)(F)F)C(=NCc2cccc(C(F)(F)F)c2)NC1CCc1ccccc1 (centres undefined) | -1 | . | . | . | .
CC(=O)OCC(COC(C)=O)(CN1C(=O)c2ccccc2C1=O)CN1C(=O)c2ccccc2C1=O | 1 | . | . | . | .
Cc1ccccc1C(=O)Nc1ccc(C(=O)N/N=C/c2ccc(O)c(Br)c2)cc1 | 4.6* | -4 | 0 | -9 | -4
COc1ccc(C2CC(=O)C(c3ccc(Cl)cc3)=CN2Cc2ccccc2)cc1 (centres undefined) | 0 | . | . | . | .
COc1ccc(-c2cc(C(F)(F)F)n3nc(N)nc3n2)cc1 | . | -2 | 1 | -7 | -4
CCc1cc2c(=O)c(Oc3ccccc3F)c(C)oc2c(CN(C)C)c1O | 6.7* | 1 | -1 | 6 | -2
O=C(NCc1ccccc1)[C@@H]1CCCN1C(=O)[C@H]1CCCN1C(=O)c1ccc(Cl)c(Cl)c1 | 0 | . | . | . | .
COC(=O)C1=C(C)N(Cc2ccc(F)cc2)C(=S)NC1c1ccc(Cl)cc1 (centres undefined) | 0 | . | . | . | .
COC(=O)c1cc2c(c3c4ccccc4n(S(=O)(=O)c4ccccc4)c13)C(=O)N(Cc1ccc(C(F)(F)F)cc1)C2 | 1 | . | . | . | .
N#CC1=C(N)Oc2c(ccc3cccnc23)C1c1cccnc1 (centres undefined) | 2 | 5 | 0 | 10 | -3
CN1CCCCC(NC(=O)c2cccs2)C1=O (centres undefined) | 1 | . | . | . | .
O=C(CC1C(=O)Nc2ccccc2N1CC(=O)N1CCCC1)Nc1ccc(Br)cc1 (centres undefined) | 0 | 1 | 19* | -1 | -3
O=C(O)c1cccc(-n2sc3ccccc3c2=O)c1 | 2 | -28 | 0 | -26 | 17*
CCc1ccc(/C=C2/SC(=S)N(CC(=O)Nc3nc4ccccc4s3)C2=O)cc1 | 0 | -10 | 0 | -6 | 13*
COc1cccc(N=CC2=C(O)CCCC2=O)c1 | 3 | -2 | 0 | 4 | -4
Cc1ccc(S(=O)(=O)/N=C2/NC(=O)/C(=C/c3ccccc3)S2)cc1 | 4.6* | 3 | 0 | 1 | -4
CCCC(=O)OCC(=O)Nc1cc([N+](=O)[O-])ccc1OC | 4.6* | -9 | -1 | -2 | -9
COC(=O)c1sc(=S)n(-c2cc(F)ccc2F)c1N | 4.6* | -8 | 0 | -9 | -3
c1ccc(CCNc2ncnc3ccccc23)cc1 | -2 | 1 | -1 | 0 | -4
O=C(Cc1cn(Cc2ccccc2)c2ccccc12)Nc1ccc(Oc2cccnc2)cc1 | 1 | . | . | . | .
CS(=O)(=O)c1ccc2nc(NC(=O)c3cccs3)sc2c1 | 6.8* | -5 | -3 | -2 | -6
c1ccc(CNc2nc(NCc3ccccc3)c3ccccc3n2)cc1 | . | 2 | 6.5* | -5 | -2
Cc1cc(C)n(-c2ccc(-n3ccnc3)nn2)n1 | -1 | -2 | 0 | 8 | -1
CCCCCCCCN1C(=O)[C@@H](CC(=O)N2CCCCC2)C[C@@]2(C(=O)OC)C1=C[C@H](C(C)(C)C)O[C@@H]2C | 0 | . | . | . | .
Fc1ccc(-c2ccc3c(n2)CCCN3Cc2ccccc2C(F)(F)F)cc1 | 1 | . | . | . | .
SMILES | MsrA inhibitor | procasp3 activ | TbMetRS inhib | proCasp7 act | bovine MsrA act
COc1cccc(C(C(=O)NCc2ccccc2)N2CCN(C(=O)C3CCCO3)CC2)c1OC (centres undefined) | 1 | . | -1 | . | .
CCn1c(/N=C/c2ccccc2NS(=O)(=O)c2ccc(C)cc2)nc2ccccc21 | . | -4 | 6.5* | 5 | -10
COc1cccc(/C(O)=C2/C(=O)C(=O)N(c3cc(C)on3)C2c2cccs2)c1 (centres undefined) | 5.0* | -32 | 0 | -63 | -3
COc1cccc(C(=O)Oc2ccc(/C=N/Nc3ccc(C(=O)O)cc3)cc2OC)c1 | 4.6* | -14 | -1 | -13 | -5
CCOc1ccc(-c2cc(C(=O)NCCCN3CCN(CC)CC3)c3ccccc3n2)cc1 | 4.6* | 3 | -1 | 1 | -1
COc1cc(/C=N/NC(=O)c2ccc(CN3c4cccc5cccc(c45)S3(=O)=O)cc2)cc(OC)c1O | 4.6* | . | -1 | . | -11
Nc1[nH]c(C(=O)c2ccc(Br)cc2)c(-c2ccncc2)c1C(=O)c1ccccc1 | 1 | . | . | . | .
COC(=O)c1cc2c(c3c4ccccc4n(S(=O)(=O)c4ccc(C)cc4)c13)C(=O)N(C)C2 | 0 | . | . | . | .
CCN(CC)c1ccc(/C=N/n2c(=S)[nH]nc(C)c2=O)cc1 | 4.7* | 1 | 0 | -8 | 3
O=C(NCCc1ccc(Cl)cc1)Nc1cccc(Cl)c1 | -1 | -2 | 7.0* | 8 | -4
CCOC(=O)c1sc(=S)[nH]c1C | 4 | . | 0 | . | 8.4*
Cc1cccc(C2=NN(c3ccccc3)[C@@H](C(=O)N3CCOC3=O)[C@@H]2c2ccc([N+](=O)[O-])cc2)c1 | 5.5* | 1 | 0 | 3 | -2
COc1ccc(/C=N/Nc2nc(-c3ccc(Cl)cc3)cc(C(F)(F)F)n2)c(OC)c1 | 4.6* | 4 | 0 | 3 | -2
COc1ccc(-c2nc3ccccn3c2C=O)cc1 | 2 | 1 | 0 | 4 | -2
CCOc1cc(OCC)cc(C(=O)N2CCC[C@@H]2C(=O)N2CCC[C@H]2C(=O)NCc2ccccc2)c1 | 1 | . | . | . | .
O=C(C(=O)N1CCC(CNS(=O)(=O)c2ccc(OC(F)(F)F)cc2)CC1)c1cc2ccccc2o1 | 2 | . | . | . | .
Nc1cccc(CCc2nc3cc4ccccc4cc3[nH]2)c1 | 0 | -3 | 4 | -3 | -5
O=C(O)c1ccccc1NS(=O)(=O)c1ccc(N/N=C/c2ccc(O)c(O)c2)c([N+](=O)[O-])c1 | 4.8* | . | 0 | . | -8
CCC(C)Cn1cnc2c(SCc3ccccn3)nc(N)nc21 (centres undefined) | 0 | . | 0 | . | -1
COc1ccc(/C=N/N=C2/NC(=O)C(CC(=O)NC(C)C)S2)cc1 (centres undefined) | 1 | 3 | 0 | -1 | -5
Cc1nc(SCC(=O)NC2CC2)c2c(C)c(C)sc2n1 | 0 | 30* | 0 | 7 | -2
O=C(Cn1cnc2ccccc21)Nc1cccc(S(=O)(=O)N2CCCC2)c1 | . | 1 | 36* | 0 | -4
